RGS4 act: RGS4 potentiation or activation | HEK293 M3R/inducible RGS4, carbachol calcium flux Fluo4; stronger effect = lower value | B-score at 10 µM | actives 0.92% (n = 310,000);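 active = B-score of the integrated calcium signal more than 4 SD below the library mean, with starting fluorescence not abnormally high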;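 also: negative B-score means reduced calcium response which marks RGS4 activation or potentiation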
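Assay system: HEK293 FlpIn-TREx cells, stable M3R, doxycycline-inducible RGS4 / Probe or stimulus: carbachol, ECmax concentration / Times: overnight RGS4 induction, 30 min dye load 37 °C, 20 min compound RT / Signal: kinetic calcium fluorescence imaging with Fluo4-AM dye, 2 µM / Measure: Agonist-evoked peak-minus-minimum fluorescence over baseline, integrated ratio, B score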
MrgX1 antag: human MrgX1 receptor antagonism, primary screen; Q96LB2; MRGX1-HEK293 calcium flux, Fluo-4, BAM8-22 antagonism; stronger effect = lower value; B-score at 10 µM; actives 1.3% (n = 310,000);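 active = calcium-response B-score plate-corrected more than 3 library SD below zero, starting fluorescence within 5 deviations, no agonist response on first addition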;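 also: peak minus trough fluorescence over baseline after final BAM8-22 challenge near maximal dose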
Target sequence (Q96LB2 whole entry, looked up): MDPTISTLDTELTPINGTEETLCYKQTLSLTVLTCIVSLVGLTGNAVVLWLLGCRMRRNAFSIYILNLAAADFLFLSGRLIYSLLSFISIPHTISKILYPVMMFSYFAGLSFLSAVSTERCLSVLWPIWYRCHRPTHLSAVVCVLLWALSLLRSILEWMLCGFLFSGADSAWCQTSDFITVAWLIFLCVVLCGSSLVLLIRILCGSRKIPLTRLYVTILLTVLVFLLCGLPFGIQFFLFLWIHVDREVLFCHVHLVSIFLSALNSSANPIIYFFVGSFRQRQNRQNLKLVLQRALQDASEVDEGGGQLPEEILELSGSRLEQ
MrgX1 agonist: human MrgX1 receptor agonism, primary screen. Q96LB2. AID 588627. actives 0.44% (n = 310,000). B-score at 10 µM. MrgX1-HEK293 cells, Fluo-4 calcium fluorescence, agonist mode; stronger effect = higher value;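 active = calcium response B-score plate-corrected fluorescence ratio at least 3 library SD, with starting fluorescence B-score inside 5 SD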
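Material: MrgX1-expressing HEK293 cells; input: 15,000 cells per well; doses: test compound given as first of three sequential additions; schedule: overnight plating before 1 h dye loading; technique: Fluo-4 NW calcium-flux fluorescence, kinetic read; evaluation: baseline-normalised fluorescence change ratio, B-scored; control set: plate-wise positive and negative controls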
RGS4 block: human RGS4 inhibition; P49798; HEK293 M3R/RGS4 inducible, Fluo-4 calcium flux; stronger effect = higher value; triggered by carbachol at its EC20; B-score at 10 µM; actives 0.45% (n = 310,000); AID 463165;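 active = B-score, a plate-corrected calcium signal, over three deviations above library mean, with baseline fluorescence within five deviations of library mean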;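 also: RGS4 expression induced by doxycycline in cells with stable M3 receptor; B-score is computed from the integrated fluorescence ratio over baseline after carbachol; higher B-score means a larger calcium signal and so more RGS4 inhibition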
MrgX1 PAM: allosterically activates human MrgX1 receptor signaling; Q96LB2; MrgX1-HEK293, Fluo-4 calcium flux, FDSS; stronger effect = higher value; B-score at 10 µM; actives 0.63% (n = 310,000); AID 588675;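 active = plate-corrected calcium response at least 3 library SD above typical, normal starting fluorescence, not activating the receptor alone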;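 also: compound read alongside a low EC10 to EC30 dose of BAM8-22 agonist; peak minus trough fluorescence over baseline measured at the second addition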
Hits are given with their value; - = inactive; . = no result shown. A selection: hits, their analogues and other compounds. The true share with any hit is near 3.5%.

SMILES	RGS4 act	MrgX1 antag	MrgX1 agonist	RGS4 block	MrgX1 PAM
CN(C)c1ccc(-[n+]2c(-c3ccccc3)cc(-c3ccccc3)cc2-c2ccccc2)cc1	-9	.	.	-	.
CCOC(=O)C1(CCc2ccccc2)CCN(C2CCSCC2)CC1	-	-	-	-	-
CCOc1cccc(CNC2CN3CCC2CC3)c1 (centres undefined)	-	-	-	-	-
CNC(=S)N1CC2CC(C1)c1cccc(=O)n1C2 (centres undefined)	-	-	-	-	-
C=C(COC(C)=O)CC1CC(O)[C@]2(C)OC3CC4OC5C[C@]6(C)O[C@]7(C)CCC8OC9C[C@]%10(C)OC%11C(C)=CC(=O)OC%11CC%10OC9C[C@@H](C)C8OC7CC6O[C@]5(C)C/C=C\C4OC3CC2O1 (some centres undefined)	-	.	.	18	.
Clc1ccc(C[n+]2c(-c3ccccc3)cc(-c3ccccc3)cc2-c2ccccc2)cc1	-8.1	-6.9	-	-	-
Cc1c(C(c2ccc(Cl)cc2Cl)c2c(O)c3ccccc3oc2=O)c(=O)n(-c2ccccc2)n1C (centres undefined)	-	-	-	-	14
O=c1[nH]c(=O)n(CC2CCCO2)c(O)c1/C=C1\C=Nc2ccccc21 (centres undefined)	-	-	34	-	-
CC(C)c1cc(Br)c(NC(=O)Nc2cccnc2)c(Br)c1	-	-	-	-	-
Cc1ccc(-c2cc(-c3ccccc3)cc(-c3ccccc3)[n+]2-c2ccccc2)cc1	-7.57	-	31	-	-
COc1ccc(-n2c(O)c(C=NCCN3CCN(C(C)=O)CC3)c(=O)[nH]c2=S)cc1	-	-	-	-	-
O=C(c1ccc2c3c(cccc13)CC2)C1CCCN(CC2CC2)C1 (centres undefined)	-	-	-	-	-
CCOC(=O)c1cccc(-[n+]2c(-c3ccccc3)cc(-c3ccccc3)cc2-c2ccccc2)c1	-7.7	-6.8	-	-	-
COc1cccc(N2C(=O)NC(=O)/C(=C/c3ccc4c(c3)Cc3ccccc3-4)C2=O)c1	-	-	-	-	-
CC/C(=C\C=C\[C@@H]1C=C[C@@H]2CCC[C@H]2[C@@H]1C(=O)c1ccc[nH]1)[C@@H]1O[C@@H]([C@@H](C)C(=O)O)CC[C@@H]1C	-8.2	-	35	-	-
Cc1nc2ccccc2c(=O)n1/N=C/c1cc(Br)cc(Br)c1O	-	-8.6	-	-	-
FC(F)(F)c1ccc2c(c1)N(CCCN1CCN(CCCl)CC1)c1ccccc1S2	-8.9	-	-	-	-
C[N+](C)(C)Cc1ccccc1	-8.6	-	-	-	-
Cc1cc(-c2ccccc2)cc(-c2ccccc2)[n+]1CCc1ccccc1	-8.2	-4.6	-	-	-
CCN1C(=O)C(=Cc2ccc(C)s2)C(=O)N(CC)C1=S	-	-	-	-	-
Cc1ccc(NP(=O)(Oc2ccccc2F)Oc2ccccc2F)cc1	-	-6.72	-	-	-
CCOC(=O)c1ccc(-[n+]2c(-c3ccccc3)cc(-c3ccccc3)cc2-c2ccccc2)cc1	-	-	28	-	-
COP(=O)(OC)C(O)C(Cl)(Cl)Cl (centres undefined)	.	-	-	.	-
CN1C(=O)C(=Cc2ccc(N3CCCCCC3)o2)C(=O)N(C)C1=S	.	-	29	.	-
COc1ccccc1-n1c(-c2ccccc2Br)nc2ccccc2c1=O	-	-	-	-	-
SMILES	RGS4 act	MrgX1 antag	MrgX1 agonist	RGS4 block	MrgX1 PAM
CC(C)(C)NC(=O)NC(=O)CN1CC=C(c2ccccc2)CC1	-	-	-	-	-
COC(=O)C1=CCCN(C)C1	-	-	57	-	-
CCN(CC)C(=O)c1ccc2c(c1)C1C=CCC1C(C(=O)O)N2 (centres undefined)	-	-	-	-	-
Cc1cccc(-n2c(O)c(/C=C/C=Nc3ccccc3)c(=O)[nH]c2=O)c1	-	-	-	-	-
CCOP(=O)(OCC)c1cccc(O)c1	-	-4.6	-	-	-
COc1ccc2c(c1)/C(=C/c1cnc[nH]1)C(=O)N2	-	-	-	-	-
Nc1ccc2nonc2c1[N+](=O)[O-]	-	-	-	-	-
CCn1c(O)c(C=NCCN2CCOCC2)c(=O)[nH]c1=S	-	-	-	-	-

High-throughput results (PubChem)
